Activity change, negative = inhibition and AC50 data for 77 compounds are collected here from PubChem BioAssay AID493213 (Broad Institute, 2011).

Molecules are shown by their SMILES. Values joined by “and” are separate entries in the source; they are usually repeats but may differ in a detail not shown here. Identical values can stand only once. Active and inactive are the calls of the source.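 How the source made its calls: active means dose response lowering luminescence by over half the proteasome blocker control effect, potency within ten times top dose; inactive means change in the opposite direction, plus the rest.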

System in the first test: not listed separately
Kind of test: proteasome chymotrypsin-like activity inhibition in U2OS, dose response, counter-screen for HIF activator project, cell-based, luminescence, dry powder, set 3 (AID 493213). Conditions: U2OS proteasome chymotrypsin-like activity, Proteasome-Glo luminescence; at 38 µM (top of the series). Summed up:
(§1)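 repeats = duplicates | test system = U2OS cells | amount = 2,500 U2OS cells per well | schedule = 24 h plating, 4 h compound exposure, 2 h room-temperature reagent | detection = Proteasome-Glo luminescence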
For orientation: The purpose of a counterscreen is to sort out artefacts and off-target activity.
As to `COc1cccc(CNc2nc(-c3ccccn3)nnc2-c2ccccc2)c1`, the activity change, negative = inhibition is 36.9% (inactive).
Same read-out and setting: the result for `c1ccc(-c2nnc(-c3ccccn3)nc2N2CCC(C3CCCCC3)C2)cc1` (configuration not stated) reads 51.6% (inactive); that for `Cc1ccc(NC(=O)c2cc(-c3ccccc3)on2)cn1`, 14.5% (inactive); that for `c1ccc(-c2nnc(-c3ccccn3)nc2NCc2cccnc2)cc1`, 14.6% (inactive).
Still for that read-out and setting: with `Clc1cccc(CNc2nc(-c3ccccn3)nnc2-c2ccccc2)c1` the figure was 46.4% (inactive).
With `c1ccc(-c2cccc(CNc3nc(-c4ccccn4)nnc3-c3ccccc3)c2)cc1`, the activity change, negative = inhibition is 26.9% (inactive).
Still for that read-out and setting: with `c1ccc(-c2nnc(-c3ccccn3)nc2NCC2CC2)cc1` the figure was -6.55% (inactive).
For the compound `Cc1ccccc1CNc1nc(-c2ccccn2)nnc1-c1ccccc1`, the activity change, negative = inhibition is 29.7% (inactive).
On the same count and under the same terms, the result for `COc1ccccc1N1CCN(Cc2ccc(O)c3ncccc23)CC1` reads 27.2% (inactive); that for `Oc1ccc(CNC2CCc3ccccc32)c2cccnc12` (configuration not stated), 81.7% (inactive).
The same measure, in the same setting: with `CC(C)(C)OC(=O)N1CCN(Cc2ccc(O)c3ncccc23)CC1` the figure was 3.79% (inactive); with `Cc1ccc(CNc2nc(-c3ccccn3)nnc2-c2ccccc2)cc1C`, 76.7% (inactive); with `CC(C)(C)c1ccc(CNc2nc(-c3ccccn3)nnc2-c2ccccc2)cc1`, 37.7% (inactive).
On the same count and under the same terms, with `c1ccc(-c2nnc(Nc3nc(-c4ccccn4)nnc3-c3ccccc3)s2)cc1` the figure was -5.61% (inactive); with `c1ccc(-c2nnc(-c3ccccn3)nc2N2CCC(N3CCOCC3)CC2)cc1`, 16.5% (inactive); with `CN(C)c1nc(-c2ccccn2)nnc1-c1ccccc1`, 10.9% (inactive).
Take `c1ccc(CNc2nc(-c3ccccn3)nnc2-c2ccccc2)cc1`: the activity change, negative = inhibition was 25.8% (inactive).
As for `Oc1ccc(CN2CCC(Cc3ccccc3)CC2)c2cccnc12`, the activity change, negative = inhibition was 30.7% (inactive).
Regarding `c1ccc(-c2nnc(-c3ccccn3)nc2NCc2ccccn2)cc1`, the activity change, negative = inhibition was 1.56% (inactive).
Still for that read-out and setting: with `CN1CCN(C(=O)c2cc(-c3ccccc3)on2)CC1` the figure was -34.5% (inactive); with `c1ccc(-c2nnc(-c3ccccn3)nc2NCCc2ccccn2)cc1`, 16.8% (inactive); with `Cc1ccc(Nc2nc(-c3ccccn3)nnc2-c2ccccc2)cn1`, -25% (inactive).
Same read-out and setting: the result for `c1ccc(-c2nnc(-c3ccccn3)nc2NCCCN2CCOCC2)cc1` reads 6.94% (inactive).
For the compound `Cn1c(NC(=O)c2cc(-c3ccccc3)on2)nc2ccccc21`, the activity change, negative = inhibition is -1.13% (inactive).
The same measure, in the same setting: with `c1ccc(-c2nnc(-c3ccccn3)nc2Nc2nc3ccccc3s2)cc1` the figure was 28.5% (inactive); with `c1ccc(-c2nnc(-c3ccccn3)nc2NCC2CCOCC2)cc1`, 6.73% (inactive); with `O=C(c1cc(-c2ccccc2)on1)N1CCC(N2CCOCC2)CC1`, -8.89% (inactive).
As for `N#CC1(c2ccccc2)CCN(Cc2ccc(O)c3ncccc23)CC1`, the activity change, negative = inhibition is 48.4% (inactive).
Consider `O=C(NCc1ccccc1)c1cc(-c2ccccc2)on1`, for which the activity change, negative = inhibition was -23.1% (inactive).
Same read-out and setting: the result for `O=C(NCCN1CCCCC1)c1cc(-c2ccccc2)on1` reads -24.8% (inactive); that for `O=C(Nc1cnc2ccccc2c1)c1cc(-c2ccccc2)on1`, -16.4% (inactive).
The same measure, in the same setting: with `Oc1ccc(CNC2Cc3ccccc3C2)c2cccnc12` the figure was 26.4% (inactive); with `c1ccc(-c2ccc(CNc3nc(-c4ccccn4)nnc3-c3ccccc3)cc2)cc1`, 22% (inactive); with `CC(Nc1nc(-c2ccccn2)nnc1-c1ccccc1)c1ccccc1` (configuration not stated), 22.8% (inactive).
Still for that read-out and setting: the result for `Cc1ccccc1CNC(=O)c1cc(-c2ccccc2)on1` reads -46.6% (inactive); that for `c1ccc(-c2nnc(-c3ccccn3)nc2NCC2CCCCC2)cc1`, 49.9% (inactive).
`Oc1ccc(CN2CCC3CCCCC3C2)c2cccnc12` (configuration not stated): the activity change, negative = inhibition was 26.7% (inactive).
On the same count and under the same terms, the result for `OCCCNc1nc(-c2ccccn2)nnc1-c1ccccc1` reads -5.89% (inactive).
The same measure, in the same setting: the result for `C=CCNc1nc(-c2ccccn2)nnc1-c1ccccc1` reads 4.88% (inactive); that for `Cn1c(-c2ccccc2)cnc1NC(=O)c1cc(-c2ccccc2)on1`, -10.3% (inactive); that for `c1ccc(-c2nnc(-c3ccccn3)nc2Nc2cnc3ccccc3n2)cc1`, -2.5% (inactive).
Still for that read-out and setting: with `c1ccc(CCNc2nc(-c3ccccn3)nnc2-c2ccccc2)cc1` the figure was 43.3% (inactive); with `COc1ccc(CNc2nc(-c3ccccn3)nnc2-c2ccccc2)cc1`, 53.2% (inactive); with `O=C(Nc1ncc(-c2ccccc2)o1)c1cc(-c2ccccc2)on1`, -53.8% (inactive).
Turning to `C[C@@H](Nc1nc(-c2ccccn2)nnc1-c1ccccc1)C1CCCCC1`, the activity change, negative = inhibition was 133% (inactive).
For the compound `OCC1CCN(Cc2ccc(O)c3ncccc23)CC1`, the activity change, negative = inhibition is 51.9% (inactive).
Same read-out and setting: with `Cc1cccc(CNc2nc(-c3ccccn3)nnc2-c2ccccc2)c1` the figure was 45.1% (inactive); with `C[C@@H](Nc1nc(-c2ccccn2)nnc1-c1ccccc1)c1ccccc1`, 79.4% (inactive); with `C[C@H](Nc1nc(-c2ccccn2)nnc1-c1ccccc1)C1CCCCC1`, 72.6% (inactive).
On the same count and under the same terms, the result for `CN1CCN(c2nc(-c3ccccn3)nnc2-c2ccccc2)CC1` reads 20.7% (inactive); that for `c1ccc(-c2nnc(-c3ccccn3)nc2N2CCN(c3ccncc3)CC2)cc1`, 10.3% (inactive).
The same measure, in the same setting: the result for `CC1CN(Cc2ccc(O)c3ncccc23)CC(C)O1` (configuration not stated) reads 12% (inactive); that for `OCC1CCN(c2nc(-c3ccccn3)nnc2-c2ccccc2)CC1`, 6.32% (inactive); that for `O=C(c1cc(-c2ccccc2)on1)N1CCC(CO)CC1`, -22.3% (inactive).
Regarding `O=C(NCCCN1CCOCC1)c1cc(-c2ccccc2)on1`, the activity change, negative = inhibition was -24.4% (inactive).
The same measure, in the same setting: with `c1ccc(-c2nnc(-c3ccccn3)nc2N2CCC(c3ccccc3)C2)cc1` (configuration not stated) the figure was -6.19% (inactive); with `O=C(NCCN1CCOCC1)c1cc(-c2ccccc2)on1`, -26.6% (inactive); with `c1ccc(-c2csc(Nc3nc(-c4ccccn4)nnc3-c3ccccc3)n2)cc1`, -8.99% (inactive).
On the same count and under the same terms, the result for `O=C(NCCCn1ccnc1)c1cc(-c2ccccc2)on1` reads 9.43% (inactive); that for `Cn1c(-c2ccccc2)cnc1Nc1nc(-c2ccccn2)nnc1-c1ccccc1`, 6.25% (inactive).
The same measure, in the same setting: with `O=C(Nc1nnc(-c2ccccc2)s1)c1cc(-c2ccccc2)on1` the figure was -5.17% (inactive); with `Oc1ccc(CN2CCc3ccccc3C2)c2cccnc12`, 65.3% (inactive) and 46.7% (inactive).
In the case of `Cc1ccc(CNc2nc(-c3ccccn3)nnc2-c2ccccc2)cc1`, the activity change, negative = inhibition is 14.3% (inactive).
Same read-out and setting: the result for `Cc1cccc(Nc2nc(-c3ccccn3)nnc2-c2ccccc2)n1` reads -11.6% (inactive).
Same read-out and setting: with `O=C(NCC1CCCCC1)c1cc(-c2ccccc2)on1` the figure was -23.5% (inactive).
Consider `CC(C)(C)CCNc1nc(-c2ccccn2)nnc1-c1ccccc1`, for which the activity change, negative = inhibition is 145% (inactive) and 67.4% (inactive).

Another test concerns U2OS proteasome chymotrypsin-like activity, Proteasome-Glo luminescence. Described as above.
Settings: not given
Summed up: as §1
For `O=C(NCCCO)c1cc(-c2ccccc2)on1`, the AC50 (in general, the concentration giving half of the maximal activity seen) is 3.88 µM.
On the same count and under the same terms, with `O=C(Nc1ncc2ccccc2n1)c1cc(-c2ccccc2)on1` the figure was 28.1 µM; with `CCCCNC(=O)c1cc(-c2ccccc2)on1`, 21.5 µM; with `O=C(Nc1ccc2ccccc2n1)c1cc(-c2ccccc2)on1`, 29.1 µM.
In the case of `Cc1cccc(NC(=O)c2cc(-c3ccccc3)on2)n1`, the half-maximal activity concentration (AC50) was 17.3 µM.
Still for that read-out and setting: with `CN(C)CCNC(=O)c1cc(-c2ccccc2)on1` the figure was 33.4 µM.
Consider `O=C(c1cc(-c2ccccc2)on1)N1CCN(c2ccncc2)CC1`, for which the AC50 is 2.52 µM.
Take `CC(C)(C)CCNC(=O)c1cc(-c2ccccc2)on1`: the AC50 is 36.5 µM.
On the same count and under the same terms, with `Cc1cccc(CNC(=O)c2cc(-c3ccccc3)on2)c1` the figure was 39.4 µM; with `O=C(NCC1CC1)c1cc(-c2ccccc2)on1`, 33.7 µM; with `c1ccc(-c2cnc(Nc3nc(-c4ccccn4)nnc3-c3ccccc3)s2)cc1`, 2.42 µM.
